According to ChEMBL document CHEMBL4342485, “Discovery of Potent Benzolactam IRAK4 Inhibitors with Robust in Vivo Activity” (ACS Med Chem Lett, 2020):
Calls of active or inactive are those of the source. The rule behind the calls is not given here.

Experiments:
[1] = Protein binding in mouse plasma at 5 uM incubated for 6 hrs by red equilibrium dialysis based LC-MS/MS analysis; assay type: ADME, cell-free; settings: read-out: PPB (converted)
[2] = Half life in dog at 1 mg/kg, iv or po; assay type: ADME, organism-based, Canis lupus familiaris; settings: in vivo
Mus musculus [3] = experiment: In vivo inhibition of IRAK4 in R848-induced C57BL/6 mouse assessed as IL6 level at 100 mg/kg, po administered as nanosuspension at 1 hr prior to R848 challenge and measured after 1 hr by ELISA relative to control; assay type: functional; set-up: scale not given: the % may be the effect or the level left
Procedure, shortened: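 C57 black 6 mice were pretreated with vehicle or a compound nanosuspension in 0.5% methyl-cellulose/0.2% tween-80 over a dose range, 1 h before R848 stimulation. Blood was sampled 1 h post-R848, and IL-6 and TNFα levels were compared with vehicle-treated, R848-stimulated mice.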

[4] = Volume of distribution at steady state in dog at 1 mg/kg, iv or po; assay type: ADME, organism-based, Canis lupus familiaris; settings: in vivo, read-out: Vdss
[5] = Protein binding in human plasma at 5 uM incubated for 6 hrs by red equilibrium dialysis based LC-MS/MS analysis; assay type: ADME, cell-free
[6] = Volume of distribution at steady state in mouse at 1 mg/kg, iv or po; assay type: ADME, organism-based; settings: in vivo, read-out: Vdss
Mus musculus [7] = experiment: In vivo inhibition of IRAK4 in R848-induced C57BL/6 mouse assessed as IFN alpha levels at 33.3 mg/kg, po administered as nanosuspension at 1 hr prior to R848 challenge and measured after 1 hr by ELISA relative to control; assay type: functional; set-up: scale not given: the % may be the effect or the level left
Procedure, shortened: (§1)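 C57 black 6 mice were given vehicle or compound as a nanosuspension in MCT (0.5% methyl-cellulose/0.2% tween-80) across a dose range, 1 h before TLR7/8 agonist R848 (resiquimod) stimulation. Blood was drawn 1 h after R848, which is 2 h after compound. Plasma IFNα was measured by ELISA against vehicle-treated, R848-stimulated animals. Plasma drug levels were taken at the same time.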

Mus musculus [8] = experiment: In vivo inhibition of IRAK4 in R848-induced C57BL/6 mouse assessed as inhibition of TNF alpha secretion at 3 mg/kg, po administered as nanosuspension at 1 hr prior to R848 challenge and measured after 1 hr by ELISA; assay type: functional, organism-based
Procedure, shortened: (§2)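 C57 black 6 mice dosed with vehicle or nanosuspension in 0.5% methyl-cellulose/0.2% tween-80 across a dose range 1 h before stimulation with TLR7/8 agonist R848; blood sampled 1 h after R848 (2 h post-dose). Plasma IFNα, IL-6 and TNFα measured, IFNα by ELISA; compound plasma levels also determined.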

[9] = Oral bioavailability in cynomolgus monkey at 1 mg/kg; assay type: ADME, organism-based, Macaca fascicularis; settings: in vivo
Mus musculus [10] = experiment: In vivo inhibition of IRAK4 in R848-induced C57BL/6 mouse assessed as IFN alpha levels at 1.2 mg/kg, po administered as nanosuspension at 1 hr prior to R848 challenge and measured after 1 hr by ELISA relative to control; assay type: functional; set-up: scale not given: the % may be the effect or the level left; procedure, shortened: as §1
[11] = Clearance in dog plasma at 1 mg/kg, iv or po; assay type: ADME, organism-based, Canis lupus familiaris
[12] = Clearance in cynomolgus monkey plasma at 1 mg/kg, iv or po; assay type: ADME, organism-based, Macaca fascicularis
Mus musculus [13] = experiment: In vivo inhibition of IRAK4 in R848-induced C57BL/6 mouse assessed as IFN alpha levels at 3.7 mg/kg, po administered as nanosuspension at 1 hr prior to R848 challenge and measured after 1 hr by ELISA relative to control; assay type: functional; set-up: scale not given: the % may be the effect or the level left; procedure, shortened: as §1
[14] = Oral bioavailability in rat at 1 mg/kg; assay type: ADME, organism-based; settings: in vivo
[15] = Half life in rat at 1 mg/kg, iv or po; assay type: ADME, organism-based; settings: in vivo
[16] = AUC (infinity) in mouse at 1 mg/kg, iv or po; assay type: ADME, organism-based; settings: in vivo
[17] = AUC (infinity) in rat at 1 mg/kg, iv or po; assay type: ADME, organism-based; settings: in vivo
Procedure, shortened: (§3)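 Separate intravenous and oral PK studies, each dosed at 1 mg/kg. Plasma AUC was extrapolated to infinity and reported in µM*h. Half-life and oral bioavailability were derived from the same studies.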

[18] = Half life in mouse at 1 mg/kg, iv or po; assay type: ADME, organism-based; settings: in vivo
[19] = Protein binding in dog plasma at 5 uM incubated for 6 hrs by red equilibrium dialysis based LC-MS/MS analysis; assay type: ADME, cell-free, Canis lupus familiaris; settings: read-out: PPB (converted)
Mus musculus [20] = experiment: In vivo inhibition of IRAK4 in R848-induced C57BL/6 mouse assessed as IFN alpha levels at 11.1 mg/kg, po administered as nanosuspension at 1 hr prior to R848 challenge and measured after 1 hr by ELISA relative to control; assay type: functional; set-up: scale not given: the % may be the effect or the level left; procedure, shortened: as §1
[21] = Oral bioavailability in dog at 1 mg/kg; assay type: ADME, organism-based, Canis lupus familiaris; settings: in vivo
[22] = Volume of distribution at steady state in cynomolgus monkey at 1 mg/kg, iv or po; assay type: ADME, organism-based, Macaca fascicularis; settings: in vivo, read-out: Vdss
[23] = Oral bioavailability in mouse at 1 mg/kg; assay type: ADME, organism-based; settings: in vivo
[24] = Protein binding in cynomolgus monkey plasma at 5 uM incubated for 6 hrs by red equilibrium dialysis based LC-MS/MS analysis; assay type: ADME, cell-free, Macaca fascicularis; settings: read-out: PPB (converted)
Mus musculus [25] = experiment: In vivo inhibition of IRAK4 in R848-induced po dosed C57BL/6 mouse assessed as inhibition of TNFalpha secretion administered as nanosuspension at 1 hr prior to R848 challenge and measured after 1 hr by ELISA; assay type: functional, organism-based; procedure, shortened: as §2
Mus musculus [26] = experiment: In vivo inhibition of IRAK4 in R848-induced po dosed C57BL/6 mouse assessed as inhibition of IL-6 secretion administered as nanosuspension at 1 hr prior to R848 challenge and measured after 1 hr by ELISA; assay type: functional, organism-based; procedure, shortened: as §2
[27] = Clearance in mouse plasma at 1 mg/kg, iv or po; assay type: ADME, organism-based
[28] = Apparent permeability across apical to basolateral side in dog MDCKI cells at 10 uM measured after 60 to 180 mins by lucifer yellow dye based LC-MS/MS analysis; assay type: ADME, cell-based, Canis lupus familiaris; settings: MDCK
Procedure, shortened: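 Apical-to-basolateral permeability measured in Madin–Darby canine kidney (MDCK) cell monolayers; reported in ×10–6 cm/s.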

[29] = biological target: T1, Interleukin-1 receptor-associated kinase 4 (Homo sapiens, UniProt Q9NWZ3)
T1 sequence (Q9NWZ3 whole entry): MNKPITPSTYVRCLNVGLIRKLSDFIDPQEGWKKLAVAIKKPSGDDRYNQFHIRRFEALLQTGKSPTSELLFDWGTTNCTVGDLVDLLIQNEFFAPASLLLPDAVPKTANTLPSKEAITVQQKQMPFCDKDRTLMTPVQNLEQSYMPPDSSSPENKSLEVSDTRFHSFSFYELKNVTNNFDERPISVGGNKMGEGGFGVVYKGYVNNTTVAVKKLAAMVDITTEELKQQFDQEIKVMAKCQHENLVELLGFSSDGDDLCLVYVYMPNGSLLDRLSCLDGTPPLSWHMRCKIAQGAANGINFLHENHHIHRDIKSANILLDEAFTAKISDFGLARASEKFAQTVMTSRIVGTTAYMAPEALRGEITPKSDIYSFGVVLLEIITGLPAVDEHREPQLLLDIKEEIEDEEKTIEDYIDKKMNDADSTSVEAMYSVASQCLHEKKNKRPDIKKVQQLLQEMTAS

[30] = Clearance in rat plasma at 1 mg/kg, iv or po; assay type: ADME, organism-based
[31] = AUC (infinity) in cynomolgus monkey at 1 mg/kg, iv or po; assay type: ADME, organism-based, Macaca fascicularis; settings: in vivo; procedure, shortened: as §3
[32] = Half life in cynomolgus monkey at 1 mg/kg, iv or po; assay type: ADME, organism-based, Macaca fascicularis; settings: in vivo
[33] = Protein binding in rat plasma at 5 uM incubated for 6 hrs by red equilibrium dialysis based LC-MS/MS analysis; assay type: ADME, cell-free; settings: read-out: PPB (converted)
[34] = Volume of distribution at steady state in rat at 1 mg/kg, iv or po; assay type: ADME, organism-based; settings: in vivo, read-out: Vdss
[35] = AUC (infinity) in dog at 1 mg/kg, iv or po; assay type: ADME, organism-based, Canis lupus familiaris; settings: in vivo; procedure, shortened: as §3
Mus musculus [36] = experiment: In vivo inhibition of IRAK4 in R848-induced po dosed C57BL/6 mouse assessed as inhibition of IFN alpha secretion administered as nanosuspension at 1 hr prior to R848 challenge and measured after 1 hr by ELISA; assay type: functional, organism-based; procedure, shortened: as §2
[37] = biological target: T1, Interleukin-1 receptor-associated kinase 4; experiment: Inhibition of recombinant full-length N-terminal His6-tagged human IRAK4 expressed in baculovirus expression system using H-KKARFSRFAGSSPSQSSMVAR peptide as substrate after 90 mins by fluorescence polarisation assay

Structure (SMILES): CC(C)(O)[C@H](F)CN1Cc2cc(NC(=O)c3cnn4cccnc34)c(N3CCOCC3)cc2C1=O
- fraction unbound at 6 h, 5 µM [1]: 0.058
- half-life [2]: 4.1 h
- Activity (Mus musculus [3]): -64%
- Vd [4]: 3.7 L/kg
- PPB [5]: 72.4%
- Vd [6]: 2.2 L/kg
- Activity (Mus musculus [7]): -53%
- inhibition (Mus musculus [8]): Active
- bioavailability [9]: 47%
- Activity (Mus musculus [10]): -12%
- clearance [11]: 11.3 mL/min/kg
- clearance [12]: 15.8 mL/min/kg
- Activity (Mus musculus [13]): -24%
- bioavailability [14]: 31%
- half-life [15]: 1.6 h
- AUC(0-inf) [16]: 1.2 µM·h
- AUC(0-inf) [17]: 3.8 µM·h
- half-life [18]: 1.9 h
- fraction unbound at 6 h, 5 µM [19]: 0.224
- Activity (Mus musculus [20]): -45%
- bioavailability [21]: 109%
- Vd [22]: 3.7 L/kg
- bioavailability [23]: 34%
- fraction unbound at 6 h, 5 µM [24]: 0.332
- inhibition (Mus musculus [25]): Dose-dependent effect
- inhibition (Mus musculus [26]): Dose-dependent effect
- clearance [27]: 29 mL/min/kg
- Papp A→B at 10 µM [28]: 9.1 to 9.2 ×10⁻⁶ cm/s
- IC50 [29]: 0.19 µM
- clearance [30]: 9.2 mL/min/kg
- AUC(0-inf) [31]: 2.2 µM·h
- half-life [32]: 5.4 h
- fraction unbound at 6 h, 5 µM [33]: 0.086
- Vd [34]: 0.95 L/kg
- AUC(0-inf) [35]: 3.1 µM·h
- inhibition (Mus musculus [36]): Dose-dependent effect
- Ki [37]: 0.0014 µM
